According to PMC7250216 (Biomedicine & pharmacotherapy = Biomedecine & …, 2020):
Bridges are numbered along the chain shown (N, C = ends). Where no end group is shown, it is not given here.

Legend:
[1] = system: marmoset vasopressin receptor 1a (mV1aR); experiment: FLIPR Membrane Potential; assay type: cell-based, marmoset (Callithrix jacchus); conditions: mV1aR expressing cells
In short: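 CHO-K1 cells stably expressing the species' V1aR were plated at 0.3 million cells/mL and grown overnight. They were loaded with FMP Blue in Locke's buffer (pH 7.4, 2.3 mM CaCl2) for 45 min at 37°C. After 60 s baseline, log concentrations of peptide were added, with all peptides run in parallel on one plate. Reads were ex 530/em 565 nm every 2 s for 200 s.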

[2] = system: non-transfected CHO-K1 cells; conditions: ref 35 (Pierce et al. 2020); cited from earlier work
[3] = system: untransfected CHO-K1 cells; conditions: ref 35 (Pierce et al. 2020); cited from earlier work
[4] = system: membrane hyperpolarization in mV1aR-expressing CHO cells; assay type: cell-based, Chinese hamster
[5] = system: membrane hyperpolarization in qV1aR-expressing CHO cells; assay type: cell-based, Chinese hamster
[6] = system: membrane hyperpolarization in hV1aR-expressing CHO cells; assay type: cell-based, Chinese hamster
[7] = system: intracellular Ca2+ mobilization in mV1aR-expressing CHO cells; assay type: cell-based, Chinese hamster; conditions: 1 μM final concentration
In short: (§1)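 Stably receptor-transfected CHO-K1 cells were plated at 0.3 million cells/mL and grown overnight. They were loaded for 60 min at 37°C with 4 μM Fluo-3 AM and 0.04% pluronic acid in Locke's buffer (pH 7.4, 2.3 mM CaCl2, 0.5 mM probenecid), then washed four times. Thapsigargin (1 μM final) was given for 5 min. After 60 s baseline, peptide was added and read at ex 488/em 538 nm every 2 s for 200 s.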

[8] = system: intracellular Ca2+ mobilization in qV1aR-expressing CHO cells; assay type: cell-based, Chinese hamster; conditions: 1 μM final concentration
In short: as §1

[9] = system: intracellular Ca2+ mobilization in hV1aR-expressing CHO cells; assay type: cell-based, Chinese hamster; conditions: 1 μM final concentration
In short: as §1

N=C(N)NCCC[C@H](NC(=O)[C@@H]1CCCN1C(=O)[C@@H]1CSSC[C@H](N)C(=O)N[C@@H](Cc2ccc(O)cc2)C(=O)N[C@@H](Cc2ccccc2)C(=O)N[C@@H](CCC(N)=O)C(=O)N[C@@H](CC(N)=O)C(=O)N1)C(=O)NCC(N)=O [AVP, Arginine vasopressin]
shape of concentration response curve, membrane hyperpolarization [1]: U-shaped concentration response curve | Ca2+ mobilization [2]: did not mobilize | induced hyperpolarizing response [3]: absence

CC(=O)OCOC(=O)CN(CC(=O)OCOC(C)=O)c1ccccc1OCCOc1ccccc1N(CC(=O)OCOC(C)=O)CC(=O)OCOC(C)=O [BAPTA-AM, 1,2-Bis(2-aminophenoxy)ethane-N,N,N′,N′-tetraacetic acid tetrakis (acetoxymethyl ester)]
effect of pretreatment on AVP and OT-analog induced membrane hyperpolarization [4]: blocked | effect of pretreatment on AVP and OT-analog induced membrane hyperpolarization [5]: blocked | effect of pretreatment on AVP and OT-analog induced membrane hyperpolarization [6]: blocked

Clc1ccccc1C(c1ccccc1)(c1ccccc1)n1cccn1 [TRAM-34]
effect of pretreatment on AVP and OT-analog induced membrane hyperpolarization [4]: most effective inhibition | effect on SKA-31-induced membrane hyperpolarization [4]: inhibited | effect of pretreatment on AVP and OT-analog induced membrane hyperpolarization [5]: most effective inhibition | effect on SKA-31-induced membrane hyperpolarization [5]: inhibited | effect of pretreatment on AVP and OT-analog induced membrane hyperpolarization [6]: most effective inhibition | effect on SKA-31-induced membrane hyperpolarization [6]: inhibited

CC(C)(O)[C@H]1O[C@H]2CC[C@@]3(C)[C@@](O)(CC[C@H]4Cc5c([nH]c6ccccc56)[C@@]43C)C2=CC1=O [paxilline]
effect of pretreatment on AVP and OT-analog induced membrane hyperpolarization [4]: little to no effect | effect on NS-1619-induced membrane hyperpolarization [4]: inhibited | effect on NS-1619-induced membrane hyperpolarization [5]: inhibited | inhibition of AVP or OT-analog induced membrane hyperpolarization [5]: 15-30% | effect of pretreatment on AVP and OT-analog induced membrane hyperpolarization [6]: little to no effect | effect on NS-1619-induced membrane hyperpolarization [6]: inhibited

C/C=C(/C)C(=O)O[C@H]1C(C)=C2[C@H]([C@@H]1OC(=O)CCCCCCC)[C@@](C)(OC(C)=O)C[C@H](OC(=O)CCC)[C@@]1(O)[C@H]2OC(=O)[C@@]1(C)O [thapsigargin]
effect of pretreatment on AVP and OT-analog induced membrane hyperpolarization [4]: eliminated | effect of pretreatment on AVP and OT-analog induced membrane hyperpolarization [5]: eliminated | effect of pretreatment on AVP and OT-analog induced membrane hyperpolarization [6]: eliminated | effect of pretreatment on AVP and OT-analog induced calcium mobilization [7]: blocked | effect of pretreatment on AVP and OT-analog induced calcium mobilization [8]: blocked | effect of pretreatment on AVP and OT-analog induced calcium mobilization [9]: blocked

apamin: selective inhibitor of SKCa channels (CNCKAPETALCARRCQQH-NH2; disulfide 1-11, 3-15; UniProt P01500 28-45, looked up)
inhibition of AVP or OT-analog induced membrane hyperpolarization [4]: ≤ 10% | inhibition of AVP or OT-analog induced membrane hyperpolarization [5]: ≤ 10% | effect on AVP or Pro^8-OT-induced hyperpolarizing response [6]: did not markedly affect | reduction of Leu^8-OT-induced membrane hyperpolarization [6]: ~ 50%
